Series [1] in a line: Half life of thermal relaxation of compound in DMSO-d6 using photoirradiated compound by 1H NMR method. In kind it is physicochemical. Put shortly: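 Irradiated to photostationary state as 10 mM stock in DMSO-d6 (1 mL, within 10 min); 1H NMR spectra recorded starting immediately after irradiation. Z/E fraction α from spectra plotted against time, fit to a single exponential to give half-life; 25 °C.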

The target of series [2] is T1, Sodium- and chloride-dependent GABA transporter 1 (Mus musculus, UniProt P31648). As to the kind of experiment: Inhibition of mouse GAT1 expressed in HEK293 cells assessed as reduction in [3H]GABA uptake preincubated cells with photoirradiated compound for 25 mins followed by [3H]GABA addition measured after 4 mins by liquid scintillation counting method. Format: cell-based. Put shortly: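 HEK293 cells stably expressing the mouse GAT subtype (about 200000 cells) preincubated with compound for 25 min at 25 °C in the dark with shaking. Then 8 nM [3H]GABA plus 32 nM unlabeled GABA (final) added for 4 min. Stopped by filtration; filter radioactivity by scintillation counting. Photoisomerized 10 mM DMSO-d6 stocks (photostationary state, Z/E ratio by 1H NMR) diluted protected from light; non-irradiated stock tested in parallel.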

Series [3] can be described thus: Half life of thermal relaxation of compound in pH 7.4 DMSO-d6/phosphate-buffer using photoirradiated compound at 50 uM incubated in dark by UV/vis-spectroscopy. In kind it is physicochemical. As to conditions: pH 7.4, 50 µM.
Series [4] has as its target T1, Sodium- and chloride-dependent GABA transporter 1. Kind of series: Inhibition of mouse GAT1 assessed as reduction in GABA uptake using photoirradiated compound. The procedure, abridged: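 A 10 mM DMSO-d6 stock was irradiated to its photostationary state: 350 nm Rayonet for diphenyldiazenes, 375 nm LED for naphthylphenyldiazenes. (Z)/(E) ratio was checked by 1H NMR, and dilutions were made protected from light. mGAT1-HEK293 cells were preincubated 25 min at 25 °C in the dark, then given 4 min uptake of 8 nM [3H]GABA plus 32 nM GABA. Filtration and scintillation counting gave pIC50.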

Series [5] has the same target. Kind of series: Inhibition of mouse GAT1 assessed as reduction in GABA uptake.

pIC50: −log10 of the molar value.

In the case of `O=C(O)C1CCCN(CCC#Cc2cccc(N=Nc3ccccc3)c2)C1` (mixture of isomers), the results for the t1/2 in series [1] and in series [3] were 15 days and 22 days, respectively. Also, in series [2], the pIC50 was 6.05.

For the molecule `O=C(O)[C@@H]1CCCN(CCOCCc2cccc(N=Nc3cccc4ccccc34)c2)C1` (mixture of isomers), the negative-log IC50 (pIC50) was 5.78 in series [4] and 6.39 in series [5].

One may read the pIC50 as −log10 of the IC50, conventionally taken in molar units.

Values taken from ChEMBL document CHEMBL4130630 (J Med Chem, 2018).
